Reference: ChEMBL document CHEMBL4689842, “EUbOPEN Chemogenomics Library wave 1” (2021)

System: HEK-293T
Assay: Multiplex assay against HEK293T;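 on Population Tubulin-Different-Phenotype (%): share of the cells with healthy nuclei that show this phenotype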
Type: toxicity, cell-based
Details: human
Summary of the method: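 Cells stained live at seeding with Hoechst33342, BioTracker Green Microtubule Cytoskeleton Dye, MitoTracker Red and Annexin V Alexa Fluor 680 were imaged on a CQ1 microscope at 37°C and 5% CO2 after compound addition. Their classification by CellPathfinder machine-learning gating ran from Hoechst high-intensity objects versus normal cells, to healthy, pyknosed or fragmented nuclei among normal cells, to mitotic or apoptotic among pyknosed cells. Tubulin, mitochondrial-mass and membrane-permeability phenotypes are per cents of healthy-nucleus cells.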

[1] = 12 h, 1 µM, compound concentration 1 uM, replicate 1
[2] = 12 h, 1 µM, compound concentration 1 uM, replicate 2
[3] = 12 h, 10 µM, compound concentration 10 uM, replicate 1
[4] = 12 h, 10 µM, compound concentration 10 uM, replicate 2
[5] = 24 h, 1 µM, compound concentration 1 uM, replicate 1
[6] = 24 h, 1 µM, compound concentration 1 uM, replicate 2
[7] = 24 h, 10 µM, compound concentration 10 uM, replicate 1
[8] = 24 h, 10 µM, compound concentration 10 uM, replicate 2
[9] = 48 h, 1 µM, compound concentration 1 uM, replicate 1
[10] = 48 h, 1 µM, compound concentration 1 uM, replicate 2
[11] = 48 h, 10 µM, compound concentration 10 uM, replicate 1
[12] = 48 h, 10 µM, compound concentration 10 uM, replicate 2

## Nc1nc2c(c(N3CCNCC3)n1)CCC1=C2[C@@H]2CCCC[C@@H]2O1
[1]
  Population Apoptotic (%): 34%
  Population Fragmented Nuclei (%): 7%
  Population Hoechst High Intensity Objects (%): 10%
  Population Membrane Permeable-Phenotype (%): 3%
  Population Mitochondria Different-Phenotype (%): 82%
  Population Mitotic Cells (%): 65%
  Population Normal (%): 89%
  Population Pyknosed Nuclei (%): 50%
  Population Tubulin-Different-Phenotype (%): 48%
  Total Cell Count: 236
[2]
  Population Apoptotic (%): 21%
  Population Fragmented Nuclei (%): 4%
  Population Healthy Nuclei (%): 41%
  Population Hoechst High Intensity Objects (%): 4%
  Population Membrane Permeable-Phenotype (%): 6%
  Population Mitochondria Different-Phenotype (%): 33%
  Population Mitotic Cells (%): 78%
  Population Normal (%): 95%
  Population Pyknosed Nuclei (%): 53%
  Population Tubulin-Different-Phenotype (%): 25%
  Total Cell Count: 217
[3]
  Population Apoptotic (%): 76%
  Population Fragmented Nuclei (%): 7%
  Population Healthy Nuclei (%): 33%
  Population Hoechst High Intensity Objects (%): 15%
  Population Membrane Permeable-Phenotype (%): 4%
  Population Mitochondria Different-Phenotype (%): 97%
  Population Mitotic Cells (%): 23%
  Population Normal (%): 84%
  Population Pyknosed Nuclei (%): 59%
  Population Tubulin-Different-Phenotype (%): 98%
  Total Cell Count: 238
[4]
  Population Apoptotic (%): 58%
  Population Fragmented Nuclei (%): 5%
  Population Healthy Nuclei (%): 32%
  Population Hoechst High Intensity Objects (%): 7%
  Population Membrane Permeable-Phenotype (%): 1%
  Population Mitochondria Different-Phenotype (%): 88%
  Population Mitotic Cells (%): 41%
  Population Normal (%): 92%
  Population Pyknosed Nuclei (%): 61%
  Population Tubulin-Different-Phenotype (%): 95%
  Total Cell Count: 200
[5]
  Population Apoptotic (%): 49%
  Population Fragmented Nuclei (%): 12%
  Population Healthy Nuclei (%): 59%
  Population Hoechst High Intensity Objects (%): 10%
  Population Membrane Permeable-Phenotype (%): 1%
  Population Mitochondria Different-Phenotype (%): 70%
  Population Mitotic Cells (%): 50%
  Population Normal (%): 89%
  Population Pyknosed Nuclei (%): 28%
  Population Tubulin-Different-Phenotype (%): 47%
  Total Cell Count: 298
[6]
  Population Apoptotic (%): 18%
  Population Fragmented Nuclei (%): 8%
  Population Hoechst High Intensity Objects (%): 3%
  Population Membrane Permeable-Phenotype (%): 2%
  Population Mitochondria Different-Phenotype (%): 29%
  Population Mitotic Cells (%): 81%
  Population Normal (%): 96%
  Population Pyknosed Nuclei (%): 32%
  Population Tubulin-Different-Phenotype (%): 29%
  Total Cell Count: 264
[7]
  Population Apoptotic (%): 80%
  Population Fragmented Nuclei (%): 8%
  Population Healthy Nuclei (%): 40%
  Population Hoechst High Intensity Objects (%): 27%
  Population Membrane Permeable-Phenotype (%): 0%
  Population Mitotic Cells (%): 19%
  Population Normal (%): 72%
  Population Pyknosed Nuclei (%): 51%
  Population Tubulin-Different-Phenotype (%): 95%
  Total Cell Count: 241
[8]
  Population Apoptotic (%): 81%
  Population Fragmented Nuclei (%): 3%
  Population Healthy Nuclei (%): 42%
  Population Hoechst High Intensity Objects (%): 16%
  Population Membrane Permeable-Phenotype (%): 2%
  Population Mitochondria Different-Phenotype (%): 100%
  Population Mitotic Cells (%): 18%
  Population Normal (%): 83%
  Population Pyknosed Nuclei (%): 54%
  Population Tubulin-Different-Phenotype (%): 100%
  Total Cell Count: 190
[9]
  Population Apoptotic (%): 36%
  Population Healthy Nuclei (%): 79%
  Population Hoechst High Intensity Objects (%): 7%
  Population Membrane Permeable-Phenotype (%): 1%
  Population Mitochondria Different-Phenotype (%): 25%
  Population Mitotic Cells (%): 63%
  Population Normal (%): 92%
  Population Pyknosed Nuclei (%): 11%
  Population Tubulin-Different-Phenotype (%): 26%
  Total Cell Count: 532
[10]
  Population Apoptotic (%): 12%
  Population Fragmented Nuclei (%): 8%
  Population Healthy Nuclei (%): 76%
  Population Hoechst High Intensity Objects (%): 4%
  Population Membrane Permeable-Phenotype (%): 9%
  Population Mitochondria Different-Phenotype (%): 12%
  Population Mitotic Cells (%): 87%
  Population Normal (%): 95%
  Population Pyknosed Nuclei (%): 14%
  Population Tubulin-Different-Phenotype (%): 35%
  Total Cell Count: 420
[11]
  Population Apoptotic (%): 66%
  Population Fragmented Nuclei (%): 12%
  Population Healthy Nuclei (%): 48%
  Population Hoechst High Intensity Objects (%): 45%
  Population Membrane Permeable-Phenotype (%): 1%
  Population Mitochondria Different-Phenotype (%): 93%
  Population Mitotic Cells (%): 33%
  Population Normal (%): 54%
  Population Pyknosed Nuclei (%): 39%
  Population Tubulin-Different-Phenotype (%): 96%
  Total Cell Count: 288
[12]
  Population Apoptotic (%): 74%
  Population Fragmented Nuclei (%): 7%
  Population Healthy Nuclei (%): 54%
  Population Hoechst High Intensity Objects (%): 37%
  Population Membrane Permeable-Phenotype (%): 2%
  Population Mitochondria Different-Phenotype (%): 90%
  Population Mitotic Cells (%): 25%
  Population Normal (%): 62%
  Population Pyknosed Nuclei (%): 37%
  Population Tubulin-Different-Phenotype (%): 91%
  Total Cell Count: 217
